Data set [1] has as its system C6. Description: Cytotoxicity against rat C6 cells assessed as decrease in cell viability after 24 hrs by MTT assay. The format is functional, cell-based. Particulars: C6, 24 h. The gist of the method: (§1)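 Viability was read as cellular MTT reduction. Cisplatin and GSK690693 were run as reference controls. IC50 values were derived for each cell line.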
The subject of data set [2] is A549. Description: Cytotoxicity against human A549 cells assessed as decrease in cell viability after 24 hrs by MTT assay. The data set is classed as functional, cell-based. Particulars: A549, 24 h. The gist of the method:
as §1

For a further data set, the system named is NIH3T3. Description: Cytotoxicity against mouse NIH/3T3 cells assessed as decrease in cell viability after 24 hrs by MTT assay. The data set is classed as cell-based. Particulars: NIH3T3, 24 h. The gist of the method: as §1
(Tetrazolium assays rely on reduction of a dye to a coloured formazan, in cell work by metabolically active cells.)

Data set [3] is described as follows: Selectivity index, ratio of IC50 for mouse NIH/3T3 cells to IC50 for rat C6 cells. Particulars: NIH/3T3 cells versus C6 cells, read-out: Ratio IC50. The format is toxicity. The method, boiled down:
(§2)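 Selectivity index = IC50 for NIH/3T3 normal fibroblasts / IC50 for the cancer line (A549 or C6). […] An IC50 above 403.00 was taken as 403.00.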

The nature of data set [4]: Selectivity index, ratio of IC50 for mouse NIH/3T3 cells to IC50 for human A549 cells. The data set is classed as toxicity. Particulars: NIH/3T3 cells versus A549 cells, read-out: Ratio IC50. The gist of the method: as §2
Data set [5] relates to C6. Description: Induction of apoptosis in rat C6 cells assessed as early/late apoptotic cells at IC50 after 24 hrs by Annexin V-FITC/PI staining based flow cytometry (reference value: 8%). The format is functional. (Flow cytometry measures light scatter and fluorescence of single cells or particles in a stream.)
Data set [6] relates to C6. Description: Induction of apoptosis in rat C6 cells assessed as viable cells at IC50 after 24 hrs by Annexin V-FITC/PI staining based flow cytometry (reference value: 90%). The format is functional.
Data set [7] has as its system A549. Description: Induction of apoptosis in human A549 cells assessed as early/late apoptotic cells at IC50 after 24 hrs by Annexin V-FITC/PI staining based flow cytometry (reference value: 7.1%). The format is functional.
Data set [8] deals with A549. Description: Induction of apoptosis in human A549 cells assessed as viable cells at IC50 after 24 hrs by Annexin V-FITC/PI staining based flow cytometry (reference value: 89%). The format is functional.
Data set [9] relates to C6. Description: Induction of mitochondrial membrane potential loss in rat C6 cells assessed as intact mitochondrial membrane potential at IC50 measured after 24 hrs by JC-1 staining based flow cytometric analysis (reference value: 80%). The data set is classed as functional.
The test system of data set [10] is C6. Description: Induction of mitochondrial membrane potential loss in rat C6 cells at IC50 measured after 24 hrs by JC-1 staining based flow cytometric analysis (reference value: 19.9%). The format is functional.
Data set [11] concerns A549. Description: Induction of mitochondrial membrane potential loss in human A549 cells assessed as intact mitochondrial membrane potential at IC50 measured after 24 hrs by JC-1 staining based flow cytometric analysis (reference value: 90.4%). The data set is classed as functional.
For data set [12], the system named is A549. Description: Induction of mitochondrial membrane potential loss in human A549 cells at IC50 measured after 24 hrs by JC-1 staining based flow cytometric analysis (reference value: 9.8%). The format is functional.
Data set [13] has as its system C6. Description: Induction of apoptosis in rat C6 cells assessed as caspase-3 negative cell level at IC50 after 24 hrs by FITC-A labeled flow cytometry (reference value: 96.4%). The format is functional.
Data set [14] has as its system C6. Description: Induction of apoptosis in rat C6 cells assessed as caspase-3 positive cell level at IC50 after 24 hrs by FITC-A labeled flow cytometry (reference value: 4.8%). The format is functional.
In data set [15] the test system is A549. Description: Induction of apoptosis in human A549 cells assessed as caspase-3 negative cell level at IC50 after 24 hrs by FITC-A labeled flow cytometry (reference value: 98.1%). The format is functional.
For data set [16], the system named is A549. Description: Induction of apoptosis in human A549 cells assessed as caspase-3 positive cell level at IC50 after 24 hrs by FITC-A labeled flow cytometry (reference value: 2.1%). The data set is classed as functional.
Data set [17] concerns the target RAC-alpha serine/threonine-protein kinase (Rattus norvegicus, UniProt P47196). Description: Inhibition of Akt in rat C6 cells after 24 hrs by ELISA. The format is cell-based. The method, boiled down: (§3)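 In-cell colorimetric ELISA: 10,000 cells/well were treated 24 h, then fixed in 4% formaldehyde for 15 min, permeabilised, quenched and blocked. Primary antibody ran overnight at 4 °C, then HRP conjugate for 30 min, then TMB; absorbance was read at 450 nm. Wells were in triplicate and blank-subtracted. Activity is relative to untreated cells; IC50 came from graphs of three concentrations.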
For orientation: In an ELISA, binding on a coated surface is turned into a signal by an enzyme label.

In data set [18] the target is RAC-alpha serine/threonine-protein kinase (Homo sapiens, UniProt P31749). Description: Inhibition of Akt in human A549 cells after 24 hrs by ELISA. The format is cell-based. The gist of the method: as §3
RAC-alpha serine/threonine-protein kinase (Homo sapiens, UniProt P31749), sequence (P31749 whole entry): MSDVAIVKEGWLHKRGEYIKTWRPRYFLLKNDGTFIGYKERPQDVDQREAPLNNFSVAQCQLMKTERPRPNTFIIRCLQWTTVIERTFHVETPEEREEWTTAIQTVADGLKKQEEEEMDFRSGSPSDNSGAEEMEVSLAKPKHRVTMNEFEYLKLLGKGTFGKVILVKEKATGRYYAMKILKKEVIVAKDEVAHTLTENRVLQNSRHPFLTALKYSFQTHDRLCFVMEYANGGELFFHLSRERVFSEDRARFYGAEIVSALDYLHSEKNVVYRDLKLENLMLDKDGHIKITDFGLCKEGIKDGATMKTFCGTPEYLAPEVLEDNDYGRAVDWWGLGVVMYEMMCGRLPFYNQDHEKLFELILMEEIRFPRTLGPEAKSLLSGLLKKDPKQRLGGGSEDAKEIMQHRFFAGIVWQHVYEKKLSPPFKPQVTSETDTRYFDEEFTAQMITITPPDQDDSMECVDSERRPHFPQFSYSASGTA
In another data set the target is Focal adhesion kinase 1 (Rattus norvegicus, UniProt O35346). Description: Inhibition of FAK phasphorylation at Tyr397 residues in rat C6 cells after 24 hrs by ELISA. The format is cell-based. The method, boiled down:
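Cell-based colorimetric ELISA in C6 cells treated 24 h: cells were fixed in 4% formaldehyde for 20 min, quenched, and blocked for 1 h. Anti-FAK pTyr397, anti-FAK and anti-GAPDH primaries ran overnight at 4 °C, then HRP secondaries for 1.5 h and substrate for 30 min. OD450 was read in duplicate wells; pFAK was normalised to GAPDH. IC50 came from graphs of three concentrations.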

The subject of data set [19] is A549. Description: Induction of apoptotic morphological alterations in human A549 cells assessed as rounding of cells at IC50 after 24 hrs by transmission electron microscopy. The format is functional, cell-based. The method, boiled down:
(§4)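 Cells were fixed in 2.5% glutaraldehyde in 0.1 M PBS pH 7.4 and held overnight at 4 °C, then agar-embedded and post-fixed in 2% osmium tetroxide. They were dehydrated through graded ethanol, embedded in EPON 812, ultrathin-sectioned and examined by transmission electron microscopy.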

The test system of data set [20] is A549. Description: Induction of apoptotic morphological alterations in human A549 cells assessed as disruption of cellular organization at IC50 after 24 hrs by transmission electron microscopy. The data set is classed as functional, cell-based. The gist of the method:
as §4

In data set [21] the test system is A549. Description: Induction of apoptotic morphological alterations in human A549 cells assessed as cell shrinkage at IC50 after 24 hrs by transmission electron microscopy. The data set is classed as functional, cell-based. The gist of the method:
as §4

For data set [22], the system named is A549. Description: Induction of apoptotic morphological alterations in human A549 cells assessed as DNA condensation at IC50 after 24 hrs by transmission electron microscopy. The data set is classed as functional, cell-based. The gist of the method:
as §4

The test system of data set [23] is A549. Description: Induction of apoptotic morphological alterations in human A549 cells assessed as organellar membrane damage at IC50 after 24 hrs by transmission electron microscopy. The format is functional, cell-based. The method, boiled down:
as §4

Data set [24] relates to C6. Description: Induction of apoptotic morphological alterations in rat C6 cells assessed as rounding of cells at IC50 after 24 hrs by transmission electron microscopy. The format is functional, cell-based. The gist of the method: as §4
Data set [25] has as its system C6. Description: Induction of apoptotic morphological alterations in rat C6 cells assessed as disruption of cellular organization at IC50 after 24 hrs by transmission electron microscopy. The format is functional, cell-based. The method, boiled down: as §4
Data set [26] relates to C6. Description: Induction of apoptotic morphological alterations in rat C6 cells assessed as cell shrinkage at IC50 after 24 hrs by transmission electron microscopy. The data set is classed as functional, cell-based. The gist of the method: as §4
Data set [27] concerns C6. Description: Induction of apoptotic morphological alterations in rat C6 cells assessed as DNA condensation at IC50 after 24 hrs by transmission electron microscopy. The format is functional, cell-based. The gist of the method: as §4
Data set [28] relates to C6. Description: Induction of apoptotic morphological alterations in rat C6 cells assessed as organellar membrane damage at IC50 after 24 hrs by transmission electron microscopy. The format is functional, cell-based. The method, boiled down: as §4

Calls of active or inactive are those of the source. No cut-off for these calls is given here.

The IC50 is the concentration needed to halve the response being measured.

RAC-alpha serine/threonine-protein kinase (Rattus norvegicus, UniProt P47196), sequence (P47196 whole entry): as the sequence (P31749 whole entry) above, with S2N, D46E, A50S, K112R, E117T, S137A, K389T, G410N, H415D counted along it
Focal adhesion kinase 1, sequence (O35346 whole entry): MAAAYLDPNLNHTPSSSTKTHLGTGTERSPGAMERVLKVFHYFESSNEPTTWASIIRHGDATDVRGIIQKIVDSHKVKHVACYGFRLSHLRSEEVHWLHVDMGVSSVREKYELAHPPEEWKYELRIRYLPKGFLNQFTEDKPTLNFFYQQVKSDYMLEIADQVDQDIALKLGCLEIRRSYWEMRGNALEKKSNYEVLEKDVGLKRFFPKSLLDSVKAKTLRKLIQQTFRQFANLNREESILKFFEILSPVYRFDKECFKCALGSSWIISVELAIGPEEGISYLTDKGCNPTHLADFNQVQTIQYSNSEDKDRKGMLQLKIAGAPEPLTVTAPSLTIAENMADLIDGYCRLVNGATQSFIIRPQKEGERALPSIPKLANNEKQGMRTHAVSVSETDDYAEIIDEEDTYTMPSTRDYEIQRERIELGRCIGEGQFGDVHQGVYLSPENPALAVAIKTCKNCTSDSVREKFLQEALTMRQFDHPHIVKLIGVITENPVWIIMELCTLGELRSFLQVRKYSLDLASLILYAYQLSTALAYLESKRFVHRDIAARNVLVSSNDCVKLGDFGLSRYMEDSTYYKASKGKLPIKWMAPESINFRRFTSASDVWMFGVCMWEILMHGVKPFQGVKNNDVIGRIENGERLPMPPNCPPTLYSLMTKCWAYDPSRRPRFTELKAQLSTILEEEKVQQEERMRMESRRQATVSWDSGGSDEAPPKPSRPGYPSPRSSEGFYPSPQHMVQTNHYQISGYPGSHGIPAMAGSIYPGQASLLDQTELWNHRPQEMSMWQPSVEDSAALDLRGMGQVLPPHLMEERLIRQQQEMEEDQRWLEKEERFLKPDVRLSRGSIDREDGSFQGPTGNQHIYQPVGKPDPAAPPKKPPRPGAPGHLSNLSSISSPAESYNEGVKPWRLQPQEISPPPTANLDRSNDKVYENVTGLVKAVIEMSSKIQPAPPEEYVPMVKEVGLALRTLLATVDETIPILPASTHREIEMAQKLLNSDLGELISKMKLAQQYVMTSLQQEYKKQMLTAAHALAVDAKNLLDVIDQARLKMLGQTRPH

Regarding `O=C(CSc1nnc(COc2ccc3c(c2)CCCC3)o1)Nc1nc2ccccc2s1`, the IC50 in the data set with C6 [1] was 153 µM; in the data set on A549 [2], 247 µM; in the data set on NIH3T3, 96.7 µM. Further, the selectivity ratio in data set [3] came to 0.63; in [4], 0.39.

In the case of `O=C(CSc1nnc(COc2ccc3c(c2)CCCC3)o1)Nc1nccs1`, the values for the IC50 with C6 [1], with A549 [2] and in the data set on NIH3T3 were 213 µM, 228 µM and over 403 µM, respectively. For the same compound, the values for the selectivity ratio in data set [3] and in data set [4] were over 1.89 and over 1.76, respectively.

On to `O=C(CSc1nnc(COc2ccc3c(c2)CCCC3)o1)Nc1ncc([N+](=O)[O-])s1`, for which the concentration for half-maximal inhibition (IC50) in the data set with C6 [1] is 66.7 µM; in the data set on A549 [2], 115 µM; in the data set with NIH3T3 it was over 403 µM; in data set [17], 44.5 µM; in [18], 138 µM; against Focal adhesion kinase 1, 105 µM. Moreover, the selectivity ratio in [3] is over 6.04; in [4], over 3.5. The Activity with C6 [5] is on record as 12.3%; in the data set on C6 [6], 80.8%; in the data set with A549 [7], 25.3%; in the data set with A549 [8], 67.8%; in the data set on C6 [9] it was 0.6%; with C6 [10], 98%. The Activity is 2.4% in the data set with A549 [11]; 95.5% in the data set with A549 [12]; 90.1% with C6 [13]; 11.3% with C6 [14]; 95.1% in the data set on A549 [15]; 5.4% with A549 [16]. For the same compound, the outcome with A549 [19], in the data set with A549 [20], with A549 [21], in the data set with A549 [22], in the data set on A549 [23] and with C6 [24] was Active. In addition, the result in the data set with C6 [25], with C6 [26], in the data set with C6 [27] and in the data set with C6 [28] was Active.

On to `Cc1ccc2nc(NC(=O)CSc3nnc(COc4ccc5c(c4)CCCC5)o3)sc2c1`, for which the figures for the IC50 in the data set with C6 [1], with A549 [2] and in the data set on NIH3T3 were 108 µM, 210 µM and over 403 µM, respectively. The selectivity ratio in data set [3] is over 3.72; in data set [4], over 1.92.

For the compound `CCn1c(-c2nonc2N)nc2c(C#CC(C)(C)O)ncc(OC[C@H]3CCCNC3)c21` [GSK-690693], the IC50 worked out at 14.5 µM in the data set on C6 [1], 105 µM in the data set on A549 [2] and 6.97 µM in data set [17].

Turning to `O=C(CSc1nnc(COc2ccc3c(c2)CCCC3)o1)Nc1nc2ccc(F)cc2s1`, the 50% inhibitory concentration (IC50) in the data set with C6 [1] is 89.3 µM; with A549 [2], 91.7 µM; in the data set with NIH3T3, 292 µM; in [17], 165 µM; in [18] it was 98.3 µM; against Focal adhesion kinase 1 it was 118 µM. The selectivity ratio in [3] was 3.27; in data set [4], 3.18. Further, the Activity is recorded as 11.9% in the data set on C6 [5]; 84.9% with C6 [6]; 17% with A549 [7]; 79.1% with A549 [8]; 32.6% with C6 [9]; 60.1% in the data set on C6 [10]. For the same compound, the Activity in the data set on A549 [11] was 78.2%; in the data set with A549 [12] it was 21%; in the data set with C6 [13], 90.8%; in the data set on C6 [14], 11.7%; in the data set with A549 [15], 93.5%; with A549 [16] it was 7.1%. In addition, the outcome with A549 [19], with A549 [20], with A549 [21], with A549 [22], with A549 [23] and with C6 [24] was Active. Besides, the outcome with C6 [25], in the data set on C6 [26], with C6 [27] and in the data set on C6 [28] was Active.

Take `CCOc1ccc2nc(NC(=O)CSc3nnc(COc4ccc5c(c4)CCCC5)o3)sc2c1`: the concentration for half-maximal inhibition (IC50) in the data set with C6 [1] is 93.3 µM; with A549 [2] it was 283 µM; in the data set on NIH3T3 it was over 403 µM. Further, the selectivity ratio in [3] was over 4.32; in [4], over 1.42.

On to `O=C(CSc1nnc(COc2ccc3c(c2)CCCC3)o1)Nc1nc2ccc([N+](=O)[O-])cc2s1`, for which the IC50 turned out to be 98.3 µM in the data set on C6 [1], 233 µM with A549 [2] and 336 µM with NIH3T3. For the same compound, the selectivity ratio is 3.41 in [3] and 1.44 in data set [4].

As to `O=C(CSc1nnc(COc2ccc3c(c2)CCCC3)o1)Nc1nc2ccc(Cl)cc2s1`, the IC50 turned out to be 237 µM in the data set on C6 [1], 263 µM with A549 [2] and 247 µM in the data set on NIH3T3. The selectivity ratio in data set [3] was 1.04; in [4], 0.94.

The record behind these values is ChEMBL document CHEMBL4152328, “Design, synthesis, in vitro and in silico evaluation of a new series of oxadiazole-based anticancer agents as potential Akt and FAK inhibitors” (Eur J Med Chem, 2018).
